Assay results: ChEMBL document CHEMBL3244400, “Synthesis of 3,4-dihydro-4-oxothieno[2,3-d]pyrimidine-2-carboxylates, a new series of orally active antiallergy agents” (J Med Chem, 1979)

Tests used:
Type in all cases: functional
[1] = test system: Rattus norvegicus; assay: Inhibition of egg albumin-induced allergic bronchospasm in sensitized, spontaneously breathing and anesthesized Harlan-Wistar rat assessed as inhibition of control allergic hypotension response at 1.56 mg/kg administered intraduodenally 15 min prior to antigen challenge; settings: route intraduodenal
Procedure, shortened: (§1)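 Male Harlan-Wistar rats (225–275 g) were sensitized with EA im (1 mg/rat) plus pertussis vaccine ip. After 13–15 days they were urethane-anesthetized (1.5 g/kg ip). Drug was given intraduodenally in methocel or iv in saline, then EA 2 mg/rat iv. Pulmonary ventilation pressure and mean arterial pressure were recorded. Individual responses were compared with a separate vehicle-control group mean; 4–15 rats/group.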

[2] = test system: Rattus norvegicus; assay: Inhibition of egg albumin-induced allergic bronchospasm in sensitized, spontaneously breathing and anesthesized Harlan-Wistar rat assessed as inhibition of control allergic bronchospasm response at 50 mg/kg administered intraduodenally 15 min prior to antigen challenge; settings: route intraduodenal; procedure, shortened: as §1
[3] = test system: Rattus norvegicus; assay: Inhibition of egg albumin-induced allergic bronchospasm in sensitized, spontaneously breathing and anesthesized Harlan-Wistar rat assessed as inhibition of control allergic bronchospasm response compound administered intraduodenally 15 min prior to antigen challenge; procedure, shortened: as §1
[4] = test system: Rattus norvegicus; assay: Inhibition of egg albumin-induced allergic bronchospasm in sensitized, spontaneously breathing and anesthesized Harlan-Wistar rat assessed as drop in pulmonary arterial blood pressure at 12.5 mg/kg administered intraduodenally 15 min prior to antigen challenge (reference value: 32.2 +/- 4.7 %); settings: route intraduodenal; procedure, shortened: as §1
[5] = test system: Rattus norvegicus; assay: Inhibition of egg albumin-induced allergic bronchospasm in sensitized, spontaneously breathing and anesthesized Harlan-Wistar rat assessed as drop in pulmonary arterial blood pressure at 50 mg/kg administered intraduodenally 15 min prior to antigen challenge (reference value: 32.2 +/- 4.7 %); settings: route intraduodenal; procedure, shortened: as §1
[6] = test system: Rattus norvegicus; assay: Inhibition of egg albumin-induced allergic bronchospasm in sensitized, spontaneously breathing and anesthesized Harlan-Wistar rat assessed as drop in mean arterial blood pressure at 3.125 mg/kg administered intraduodenally 15 min prior to antigen challenge (reference value: 46.3 +/- 3.5 %); settings: route intraduodenal; procedure, shortened: as §1
[7] = test system: Rattus norvegicus; assay: Inhibition of egg albumin-induced allergic bronchospasm in sensitized, spontaneously breathing and anesthesized Harlan-Wistar rat assessed as drop in mean arterial blood pressure at 12.5 mg/kg administered intraduodenally 15 min prior to antigen challenge (reference value: 46.3 +/- 3.5 %); settings: route intraduodenal; procedure, shortened: as §1
[8] = test system: Rattus norvegicus; assay: Inhibition of egg albumin-induced allergic bronchospasm in sensitized, spontaneously breathing and anesthesized Harlan-Wistar rat assessed as inhibition of control allergic bronchospasm response at 1.56 mg/kg administered intraduodenally 15 min prior to antigen challenge; settings: route intraduodenal; procedure, shortened: as §1
[9] = test system: Rattus norvegicus; assay: Inhibition of egg albumin-induced allergic bronchospasm in sensitized, spontaneously breathing and anesthesized Harlan-Wistar rat assessed as drop in pulmonary arterial blood pressure at 6.25 mg/kg administered intraduodenally 15 min prior to antigen challenge (reference value: 32.2 +/- 4.7 %); settings: route intraduodenal; procedure, shortened: as §1
[10] = test system: Rattus norvegicus; assay: Inhibition of egg albumin-induced allergic bronchospasm in sensitized, spontaneously breathing and anesthesized Harlan-Wistar rat assessed as inhibition of control allergic hypotension response at 6.25 mg/kg administered intraduodenally 15 min prior to antigen challenge; settings: route intraduodenal; procedure, shortened: as §1
[11] = test system: Rattus norvegicus; assay: Inhibition of egg albumin-induced allergic bronchospasm in sensitized, spontaneously breathing and anesthesized Harlan-Wistar rat assessed as drop in mean arterial blood pressure at 1.56 mg/kg administered intraduodenally 15 min prior to antigen challenge (reference value: 46.3 +/- 3.5 %); settings: route intraduodenal; procedure, shortened: as §1
[12] = test system: Rattus norvegicus; assay: Inhibition of egg albumin-induced allergic bronchospasm in sensitized, spontaneously breathing and anesthesized Harlan-Wistar rat assessed as inhibition of control allergic bronchospasm response at 6.25 mg/kg administered intraduodenally 15 min prior to antigen challenge; settings: route intraduodenal; procedure, shortened: as §1
[13] = test system: Rattus norvegicus; assay: Inhibition of egg albumin-induced allergic bronchospasm in sensitized, spontaneously breathing and anesthesized Harlan-Wistar rat assessed as inhibition of control allergic hypotension response at 3.125 mg/kg administered intraduodenally 15 min prior to antigen challenge; settings: route intraduodenal; procedure, shortened: as §1
[14] = test system: Rattus norvegicus; assay: Inhibition of egg albumin-induced allergic bronchospasm in sensitized, spontaneously breathing and anesthesized Harlan-Wistar rat assessed as drop in pulmonary arterial blood pressure at 1.56 mg/kg administered intraduodenally 15 min prior to antigen challenge (reference value: 32.2 +/- 4.7 %); settings: route intraduodenal; procedure, shortened: as §1
[15] = test system: Rattus norvegicus; assay: Inhibition of egg albumin-induced allergic bronchospasm in sensitized, spontaneously breathing and anesthesized Harlan-Wistar rat assessed as drop in mean arterial blood pressure at 6.25 mg/kg administered intraduodenally 15 min prior to antigen challenge (reference value: 46.3 +/- 3.5 %); settings: route intraduodenal; procedure, shortened: as §1
[16] = test system: Rattus norvegicus; assay: Inhibition of egg albumin-induced allergic bronchospasm in sensitized, spontaneously breathing and anesthesized Harlan-Wistar rat assessed as drop in pulmonary arterial blood pressure at 3.125 mg/kg administered intraduodenally 15 min prior to antigen challenge (reference value: 32.2 +/- 4.7 %); settings: route intraduodenal; procedure, shortened: as §1
[17] = test system: Rattus norvegicus; assay: Inhibition of egg albumin-induced allergic bronchospasm in sensitized, spontaneously breathing and anesthesized Harlan-Wistar rat assessed as inhibition of control allergic bronchospasm response at 12.5 mg/kg administered intraduodenally 15 min prior to antigen challenge; settings: route intraduodenal; procedure, shortened: as §1
[18] = test system: Rattus norvegicus; assay: Inhibition of egg albumin-induced allergic bronchospasm in sensitized, spontaneously breathing and anesthesized Harlan-Wistar rat assessed as drop in mean arterial blood pressure at 50 mg/kg administered intraduodenally 15 min prior to antigen challenge (reference value: 46.3 +/- 3.5 %); settings: route intraduodenal; procedure, shortened: as §1
[19] = test system: Rattus norvegicus; assay: Inhibition of egg albumin-induced allergic bronchospasm in sensitized, spontaneously breathing and anesthesized Harlan-Wistar rat assessed as inhibition of control allergic bronchospasm response at 3.125 mg/kg administered intraduodenally 15 min prior to antigen challenge; settings: route intraduodenal; procedure, shortened: as §1
[20] = test system: Rattus norvegicus; assay: Inhibition of egg albumin-induced allergic bronchospasm in sensitized, spontaneously breathing and anesthesized Harlan-Wistar rat assessed as inhibition of control allergic hypotension response compound administered intraduodenally 15 min prior to antigen challenge; settings: in the assay text read “bronchospasm response” for “hypotension response”; procedure, shortened: as §1
[21] = test system: Rattus norvegicus; assay: Inhibition of egg albumin-induced allergic bronchospasm in sensitized, spontaneously breathing and anesthesized Harlan-Wistar rat assessed as inhibition of control allergic hypotension response at 12.5 mg/kg administered intraduodenally 15 min prior to antigen challenge; settings: route intraduodenal; procedure, shortened: as §1
[22] = test system: Rattus norvegicus; assay: Inhibition of egg albumin-induced allergic bronchospasm in sensitized, spontaneously breathing and anesthesized Harlan-Wistar rat assessed as inhibition of control allergic hypotension response at 50 mg/kg administered intraduodenally 15 min prior to antigen challenge; settings: route intraduodenal; procedure, shortened: as §1
[23] = test system: Rattus norvegicus; assay: Antiallergic activity against egg albumin-induced anaphylaxis in iv dosed sensitized rat compound administered 15 mins prior to antigen challenge as single dose by passive cutaneous anaphylaxis test
Procedure, shortened: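 Male Sprague–Dawley or Wistar rats (100–150 g) were passively sensitized by two intradermal dilutions of rat anti-egg-albumin serum, which was mainly IgE and raised with EA im (10 mg/kg) plus killed pertussis vaccine iv. After 48 h, drug or vehicle was given. Rats were then challenged iv with EA plus Evans Blue (25 mg/kg each). Spot diameter was read 20–30 min later; ≥5 rats/compound. % inhibition was calculated versus control mean diameter.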

[24] = test system: Rattus norvegicus; assay: Inhibition of egg albumin-induced allergic bronchospasm in sensitized, spontaneously breathing and anesthesized Harlan-Wistar rat assessed as drop in pulmonary arterial blood pressure at 2 mg/kg, iv administered 1 min prior to antigen challenge (reference value: 36.4 +/- 3.5 %); procedure, shortened: as §1
[25] = test system: Rattus norvegicus; assay: Inhibition of egg albumin-induced allergic bronchospasm in sensitized, spontaneously breathing and anesthesized Harlan-Wistar rat assessed as drop in mean arterial blood pressure at 2 mg/kg, iv administered 1 min prior to antigen challenge (reference value: 49.7+/- 1.9 %); procedure, shortened: as §1
[26] = test system: Mast cell; assay: Inhibition of histamine release in Sprague-Dawley rat peritoneal mast cells at 5 uM after 10 mins by fluorimetry relative to control
Procedure, shortened: (§2)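 Peritoneal lavage cells from male Sprague–Dawley rats (200–300 g) were sensitized for 2 h at 37 °C in rat anti-EA serum with heparin. Cells were resuspended in buffered HBSS and challenged with EA. Drug was added together with antigen. After 10 min incubation, histamine was measured fluorimetrically. % inhibition was calculated versus release without drug.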

[27] = test system: Mast cell; assay: Inhibition of histamine release in Sprague-Dawley rat peritoneal mast cells at 1.25 uM after 10 mins by fluorimetry relative to control; procedure, shortened: as §2
[28] = test system: Rattus norvegicus; assay: Inhibition of egg albumin-induced allergic bronchospasm in sensitized, spontaneously breathing and anesthesized Harlan-Wistar rat assessed as inhibition of control allergic bronchospasm response at 2 mg/kg, iv administered 1 min prior to antigen challenge; procedure, shortened: as §1
[29] = test system: Rattus norvegicus; assay: Inhibition of egg albumin-induced allergic bronchospasm in sensitized, spontaneously breathing and anesthesized Harlan-Wistar rat assessed as inhibition of control allergic hypotension response at 2 mg/kg, iv administered 1 min prior to antigen challenge; procedure, shortened: as §1
[30] = test system: Mast cell; assay: Inhibition of histamine release in Sprague-Dawley rat peritoneal mast cells at 20 uM after 10 mins by fluorimetry relative to control; procedure, shortened: as §2

CCCCCCc1sc2nc(C(=O)[O-])nc([O-])c2c1C.O.[Na+].[Na+]
inhibition in vivo at 1.56 mg/kg [1]: 0%
inhibition in vivo at 50 mg/kg [2]: 61.2%
inhibition [3]: Dose-dependent effect
ED50 ([3]; intraduodenal): 3.8 mg/kg
inhibition in vivo at 12.5 mg/kg [4]: 21.6%
inhibition in vivo at 50 mg/kg [5]: 14%
inhibition in vivo at 3.125 mg/kg [6]: 47.6%
inhibition in vivo at 12.5 mg/kg [7]: 55.2%
inhibition in vivo at 1.56 mg/kg [8]: 9.4%
inhibition in vivo at 6.25 mg/kg [9]: 28%
inhibition in vivo at 6.25 mg/kg [10]: 28.8%
inhibition in vivo at 1.56 mg/kg [11]: 63.8%
inhibition in vivo at 6.25 mg/kg [12]: 34.2%
inhibition in vivo at 3.125 mg/kg [13]: 15.4%
inhibition in vivo at 1.56 mg/kg [14]: 42%
inhibition in vivo at 6.25 mg/kg [15]: 38.4%
inhibition in vivo at 3.125 mg/kg [16]: 27.6%
inhibition in vivo at 12.5 mg/kg [17]: 41%
inhibition in vivo at 50 mg/kg [18]: 45%
inhibition in vivo at 3.125 mg/kg [19]: 28.3%
inhibition [20]: Dose-dependent effect
ED50 ([20]; intraduodenal): 3.8 mg/kg
inhibition in vivo at 12.5 mg/kg [21]: 0%
inhibition in vivo at 50 mg/kg [22]: 14%

O=C([O-])c1cc(=O)c2c(OCC(O)COc3cccc4oc(C(=O)[O-])cc(=O)c34)cccc2o1.[Na+].[Na+] [CROMOLYN SODIUM]
ED50 [23]: 0.6 mg/kg
inhibition in vivo at 2 mg/kg [24]: 13%
inhibition in vivo at 2 mg/kg [25]: 38.8%
inhibition at 5 µM [26]: 50%
inhibition at 1.25 µM [27]: 20%
inhibition in vivo at 2 mg/kg [28]: 63.8%
inhibition in vivo at 2 mg/kg [29]: 22.4%
inhibition at 20 µM [30]: 75%
